GI50 data for 19 compounds are collected here from ChEMBL document CHEMBL4145441, “Discovery of N-(5-((5-chloro-4-((2-(isopropylsulfonyl)phenyl)amino)pyrimidin-2-yl)amino)-4-methoxy-2-(4-methyl-1,4-diazepan-1-yl)phenyl)acrylamide (CHMFL-ALK/EGFR-050) as a potent ALK/EGFR dual kinase inhibitor capable of overcoming a variety of ALK/EGFR associated drug resistant mutants in NSCLC” (Eur J Med Chem, 2017).

One may read the GI50 as the concentration giving 50% growth inhibition.

Data set [1] has as its system NCI-H1975. Nature of the data set: Growth inhibition of human NCI-H1975 cells after 72 hrs by CellTiter-Glo assay. Type of data set: functional. The settings on record: NCI-H1975, 72 h. A digest of the protocol: (§1)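 Antiproliferative GI50 against H1975 and H3122 cells; each GI50 value obtained from triplicate testing.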
Background: Cellular ATP, detected with luciferase, serves as a proxy for viable cell number.

The subject of data set [2] is NCI-H3122. The data set can be described thus: Growth inhibition of human NCI-H3122 cells after 72 hrs by CellTiter-Glo assay. The settings on record: NCI-H3122, 72 h. The class given is functional. Summed up: as §1
Data set [3] can be described thus: Antiproliferative activity against CHO cells after 72 hrs by CellTiter-Glo assay. Type of data set: cell-based, Cricetulus griseus. The settings on record: chinese hamster.
The test system of data set [4] is NCI-H3122. Nature of the data set: Antiproliferative activity against human NCI-H3122 cells harboring EML4-fused ALK varian1 after 72 hrs by CellTiter-Glo assay. Type of data set: functional. The following applies: NCI-H3122, 72 h. Summed up:
as §1

A short description of data set [5]: Antiproliferative activity against mouse BAF3 cells after 72 hrs by CellTiter-Glo assay. The class given is cell-based.
A short description of data set [6]: Antiproliferative activity against CHL cells after 72 hrs by CellTiter-Glo assay. Type of data set: cell-based, Cricetulus griseus. The following applies: chinese hamster.
The subject of data set [7] is Epidermal growth factor receptor (Homo sapiens), P00533 [T790M]. The data set can be described thus: Inhibition of TEL-fused EGFR T790M mutant (unknown origin) expressed in mouse BAF3 cells assessed as decrease in cell proliferation after 72 hrs by CellTiter-Glo assay. The class given is cell-based.
The target in data set [8] is Epidermal growth factor receptor (Homo sapiens, UniProt P00533). The data set can be described thus: Inhibition of TEL-fused EGFR (unknown origin) expressed in mouse BAF3 cells assessed as decrease in cell proliferation after 72 hrs by CellTiter-Glo assay. Type of data set: cell-based.

Bounds are passed on as bounds.

Chain of Epidermal growth factor receptor (P00533 whole entry, the tested form may be a part): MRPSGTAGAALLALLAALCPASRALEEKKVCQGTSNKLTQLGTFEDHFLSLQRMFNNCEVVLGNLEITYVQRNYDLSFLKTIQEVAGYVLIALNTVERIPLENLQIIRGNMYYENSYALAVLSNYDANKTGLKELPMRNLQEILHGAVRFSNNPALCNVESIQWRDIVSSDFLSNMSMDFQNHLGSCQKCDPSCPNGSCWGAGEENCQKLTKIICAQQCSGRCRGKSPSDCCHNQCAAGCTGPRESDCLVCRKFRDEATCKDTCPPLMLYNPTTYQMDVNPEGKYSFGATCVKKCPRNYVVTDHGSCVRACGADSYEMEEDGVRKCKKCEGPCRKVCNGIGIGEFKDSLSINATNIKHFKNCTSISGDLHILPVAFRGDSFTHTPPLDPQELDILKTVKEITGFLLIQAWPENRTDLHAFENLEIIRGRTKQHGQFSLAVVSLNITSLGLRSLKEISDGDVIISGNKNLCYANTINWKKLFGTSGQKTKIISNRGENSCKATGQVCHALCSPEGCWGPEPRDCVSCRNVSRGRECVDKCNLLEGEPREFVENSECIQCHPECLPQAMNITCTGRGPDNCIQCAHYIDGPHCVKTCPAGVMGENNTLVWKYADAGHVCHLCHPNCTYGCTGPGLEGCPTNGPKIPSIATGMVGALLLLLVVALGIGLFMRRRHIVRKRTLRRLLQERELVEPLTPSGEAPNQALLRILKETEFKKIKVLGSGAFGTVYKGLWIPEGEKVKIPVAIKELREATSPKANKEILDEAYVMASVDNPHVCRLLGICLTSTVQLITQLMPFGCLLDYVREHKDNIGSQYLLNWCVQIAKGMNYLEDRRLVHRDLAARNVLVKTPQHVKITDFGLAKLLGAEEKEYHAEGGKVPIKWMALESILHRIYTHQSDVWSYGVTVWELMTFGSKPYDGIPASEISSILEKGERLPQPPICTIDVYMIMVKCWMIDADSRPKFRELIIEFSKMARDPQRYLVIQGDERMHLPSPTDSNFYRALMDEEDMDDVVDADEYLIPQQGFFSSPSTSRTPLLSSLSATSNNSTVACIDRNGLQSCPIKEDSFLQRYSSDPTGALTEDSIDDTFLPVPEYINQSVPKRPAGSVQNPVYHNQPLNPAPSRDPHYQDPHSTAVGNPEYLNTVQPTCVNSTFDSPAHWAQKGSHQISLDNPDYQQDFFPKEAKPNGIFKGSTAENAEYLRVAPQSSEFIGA
Chain of Epidermal growth factor receptor (Homo sapiens), P00533 [T790M] (P00533 whole entry T790M, the tested form may be a part): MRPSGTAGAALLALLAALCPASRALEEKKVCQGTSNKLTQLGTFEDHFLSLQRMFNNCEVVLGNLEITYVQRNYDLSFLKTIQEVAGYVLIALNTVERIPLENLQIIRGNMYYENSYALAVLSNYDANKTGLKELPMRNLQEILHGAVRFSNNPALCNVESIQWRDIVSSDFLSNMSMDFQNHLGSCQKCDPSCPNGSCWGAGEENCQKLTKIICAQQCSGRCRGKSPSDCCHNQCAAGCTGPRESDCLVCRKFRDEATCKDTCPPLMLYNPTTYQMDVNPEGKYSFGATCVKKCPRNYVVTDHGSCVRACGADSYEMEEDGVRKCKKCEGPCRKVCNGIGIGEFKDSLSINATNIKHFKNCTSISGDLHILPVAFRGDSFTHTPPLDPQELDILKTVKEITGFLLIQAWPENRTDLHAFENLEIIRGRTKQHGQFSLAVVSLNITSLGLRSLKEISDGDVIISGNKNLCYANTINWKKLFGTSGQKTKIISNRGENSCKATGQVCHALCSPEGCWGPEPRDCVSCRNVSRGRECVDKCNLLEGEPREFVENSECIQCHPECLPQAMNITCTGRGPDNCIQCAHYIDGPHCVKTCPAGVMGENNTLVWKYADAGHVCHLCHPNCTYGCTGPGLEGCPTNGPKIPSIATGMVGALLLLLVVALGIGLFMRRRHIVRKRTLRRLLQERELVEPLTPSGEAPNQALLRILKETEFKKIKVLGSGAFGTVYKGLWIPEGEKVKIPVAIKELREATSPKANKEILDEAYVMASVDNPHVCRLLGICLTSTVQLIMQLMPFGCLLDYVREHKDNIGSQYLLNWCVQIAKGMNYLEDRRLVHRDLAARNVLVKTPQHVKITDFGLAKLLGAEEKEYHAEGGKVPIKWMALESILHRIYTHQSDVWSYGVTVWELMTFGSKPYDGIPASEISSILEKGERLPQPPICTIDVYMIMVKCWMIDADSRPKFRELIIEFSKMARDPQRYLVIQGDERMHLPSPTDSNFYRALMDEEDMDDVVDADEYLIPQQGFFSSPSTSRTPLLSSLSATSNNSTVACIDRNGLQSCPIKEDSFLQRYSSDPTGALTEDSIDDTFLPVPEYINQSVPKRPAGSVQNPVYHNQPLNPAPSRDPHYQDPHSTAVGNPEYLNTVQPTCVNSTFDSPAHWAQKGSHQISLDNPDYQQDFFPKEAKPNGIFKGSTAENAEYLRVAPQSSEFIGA

Take `C=CC(=O)Nc1cc(Nc2ncc(Cl)c(Nc3ccccc3C(=O)NC)n2)c(OC)cc1N1CCN(C(C)C)CC1`: the concentration for 50% growth inhibition (GI50) in data set [1] came out at 79 nM; in data set [2], 4.5 nM.

In the case of `C=CC(=O)Nc1cc(Nc2ncc(Cl)c(Nc3ccccc3NC(=O)C(C)(C)C)n2)c(OC)cc1N1CCN(C)CC1`, the GI50 in data set [1] is 950 nM; in data set [2], 6500 nM.

`C=CC(=O)Nc1cc(Nc2ncc(Cl)c(Nc3ccccc3S(=O)(=O)C(C)C)n2)c(OC)cc1N1CCN(S(C)(=O)=O)CC1` gave a 50% growth inhibitory concentration (GI50) in data set [1] of 40 nM.

Regarding `C=CC(=O)Nc1cc(Nc2ncc(Cl)c(Nc3ccccc3S(=O)(=O)N(C)C)n2)c(OC)cc1N1CCN(C)CC1`, the concentration for 50% growth inhibition (GI50) in data set [1] was found to be 31 nM; in data set [2] it was 11 nM.

As for `C=CC(=O)Nc1cc(Nc2ncc(Cl)c(Nc3ccccc3S(=O)(=O)C(C)C)n2)c(OC)cc1N1CCN(C)CC1`, the GI50 is 43 nM in data set [1] and 33 nM in data set [2].

For `C=CC(=O)Nc1cc(Nc2ncc(Cl)c(Nc3ccccc3P(C)(C)=O)n2)c(OC)cc1N1CCC(N2CCCCC2)CC1`, the 50% growth inhibitory concentration (GI50) was found to be 41 nM in data set [1] and 78 nM in data set [2].

In turn, `C=CC(=O)Nc1cc(Nc2ncc(Cl)c(Nc3ccccc3S(=O)(=O)C(C)C)n2)c(OC)cc1N1CCN(C(C)C)CC1` showed a 50% growth inhibitory concentration (GI50) in data set [1] of 25 nM.

`C=CC(=O)Nc1cc(Nc2ncc(Cl)c(Nc3ccccc3S(=O)(=O)C(C)C)n2)c(OC)cc1N1CCN(CCOC)CC1`: the GI50 in data set [1] was found to be 41 nM.

Turning to `C=CC(=O)Nc1cc(Nc2ncc(Cl)c(Nc3ccccc3C#N)n2)c(OC)cc1N1CCN(CC)CC1`, the 50% growth inhibitory concentration (GI50) was determined as 440 nM in data set [1] and 110 nM in data set [2].

As to `C=CC(=O)Nc1cc(Nc2ncc(Cl)c(Nc3ccccc3P(C)(C)=O)n2)c(OC)cc1N1CCN(CC)CC1`, the 50% growth inhibitory concentration (GI50) in data set [1] came out at 26 nM; in data set [2] it was 37 nM.

Regarding `C=CC(=O)Nc1cc(Nc2ncc(Cl)c(Nc3ccccc3S(=O)(=O)C(C)C)n2)c(OC)cc1N1CCN(C2CCCCC2)CC1`, in data set [1], the GI50 is 77 nM.

Take `C=CC(=O)Nc1cc(Nc2ncc(Cl)c(Nc3ccccc3C#N)n2)c(OC)cc1N1CCOCC1`: the GI50 in data set [1] was 1200 nM; in data set [2], 370 nM.

On to `C=CC(=O)Nc1cc(Nc2ncc(Cl)c(Nc3ccccc3P(C)(C)=O)n2)c(OC)cc1N1CCOCC1`, for which the GI50 in data set [1] was determined as 780 nM; in data set [2], 360 nM.

Regarding `C=CC(=O)Nc1cc(Nc2ncc(Cl)c(Nc3ccccc3P(C)(C)=O)n2)c(OC)cc1N1CCC(N(C)C)CC1`, the results for the GI50 in data set [1] and in data set [2] were 220 nM and 140 nM, respectively.

Regarding `C[C@@H](Oc1cc(-c2cnn(C3CCNCC3)c2)cnc1N)c1c(Cl)ccc(F)c1Cl` [CRIZOTINIB], the concentration for 50% growth inhibition (GI50) at 72 h in data set [3] amounted to 3200 nM; in data set [5] it was 1100 nM; in data set [6], 450 nM. Besides, in data set [4], growth was halved (GI50) at 37 nM.

For `C=CC(=O)Nc1cc(Nc2ncc(Cl)c(Nc3ccccc3S(=O)(=O)C(C)C)n2)c(OC)cc1N1CCOCC1`, the GI50 in data set [1] is 1200 nM; in data set [2], less than 0.3 nM.

Regarding `C=CC(=O)Nc1cc(Nc2ncc(Cl)c(Nc3ccccc3C#N)n2)c(OC)cc1N1CCN(C(C)C)CC1`, the GI50 in data set [1] amounted to 430 nM; in data set [2], 110 nM.

Turning to `COc1cc(N2CCC(N3CCN(C)CC3)CC2)ccc1Nc1ncc(Cl)c(Nc2ccccc2S(=O)(=O)C(C)C)n1`, the GI50 in data set [7] was 420 nM; in data set [8], 560 nM.

On to `C=CC(=O)Nc1cc(Nc2ncc(Cl)c(Nc3ccccc3C#N)n2)c(OC)cc1N1CCC(N2CCN(C)CC2)CC1`, for which the 50% growth inhibitory concentration (GI50) in data set [1] stood at 200 nM; in data set [2] it was 98 nM.
